Paper PMC7147967 (Nature nanotechnology, 2020)

Columns and labels:
[1] = test system: MCF-7/C6 HER2+ breast cancer; experiment: In vivo therapeutic effect, MCF-7/C6 xenograft; design: species or system Balb/c nude mice; details: 8 mg/kg i.v., 8 times q.o.d., n = 8 per group
Method in brief: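 Balb/c nude mice bearing s.c. flank MCF-7/C6 tumours (5×10^6 cells) were randomised into five groups 10 days after inoculation. Groups received PBS or test nanoparticles i.v. every 48 h. Tumour volume and body weight were measured twice weekly over the 40-day treatment, and survival was followed. Data are mean ± s.d.; t-test or ANOVA.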

[2] = molecular target: Soluble extracellular domain of HER2 protein (Homo sapiens, UniProt P04626); experiment: Fibrillar transformation of NPs on interaction with HER2 protein; details: TEM/DLS, over 24 h, HER2 protein/peptide ligand 1:1000
Method in brief: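 Soluble HER2 extracellular domain (HEK 293-expressed) was added to fresh nanoparticles (99% water, 20 μM) at a HER2/peptide ligand ratio of 1:1000. At 0.5, 6 and 24 h, samples were taken for DLS size and zeta potential, CD, and TEM with uranyl acetate staining. Bis-pyrene AIE fluorescence was followed over time to track transformation.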

MCF-7/C6 tumour tissue = experiment: Tumour tissue analysis after three injections; type: in vivo, Balb/c nude mice; details: 3 consecutive q.o.d. injections, 8 mg/kg, n = 6
Method in brief: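 MCF-7/C6 tumour-bearing Balb/c nude mice were sacrificed after three i.v. injections given every other day. Excised tumours were processed for H&E staining, Ki-67 staining, fluorescence imaging of sections and high-magnification TEM.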

[3] = Size of nanoparticles by DLS and TEM; type: physicochemical; details: fresh NPs, 99% water content (H2O:DMSO 99:1), 20 μM
Method in brief: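 Peptide in DMSO was diluted with DMSO/deionized water mixtures to give a range of water contents. Nanoparticle formation was checked by UV–vis absorption and fluorescence spectra. Freshly made nanoparticles (99% water, 20 μM) were sized by DLS and by TEM with uranyl acetate staining.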

Substance	time within which all mice died [1] [days]	structural transformation after treatment with HER2 protein [2]	cell kill in tumour sections (H&E) (MCF-7/C6 tumour tissue)	diameter of nanoparticles [3]
BP-FFVLK-PEG1000 [NPs3]	≤ 57	did not reveal any significant changes	No significant cell kill was detected	25–60 nm
BP-GGAAK-PEG1000 [NPs4]	≤ 60	did not reveal any significant changes	No significant cell kill was detected	around 20 nm
